FLuc inhib CS = Photinus pyralis luciferase inhibition counter-screen; P08659; ATPLite firefly luciferase biochemical luminescence, 10 min; inhibition, % at 10 µM; hit rate 1.5% among 200,000; AID 1006;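 active means inhibition above about 50% when tested at 10 µM, limit read from the data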
Target sequence (P08659 whole entry, looked up): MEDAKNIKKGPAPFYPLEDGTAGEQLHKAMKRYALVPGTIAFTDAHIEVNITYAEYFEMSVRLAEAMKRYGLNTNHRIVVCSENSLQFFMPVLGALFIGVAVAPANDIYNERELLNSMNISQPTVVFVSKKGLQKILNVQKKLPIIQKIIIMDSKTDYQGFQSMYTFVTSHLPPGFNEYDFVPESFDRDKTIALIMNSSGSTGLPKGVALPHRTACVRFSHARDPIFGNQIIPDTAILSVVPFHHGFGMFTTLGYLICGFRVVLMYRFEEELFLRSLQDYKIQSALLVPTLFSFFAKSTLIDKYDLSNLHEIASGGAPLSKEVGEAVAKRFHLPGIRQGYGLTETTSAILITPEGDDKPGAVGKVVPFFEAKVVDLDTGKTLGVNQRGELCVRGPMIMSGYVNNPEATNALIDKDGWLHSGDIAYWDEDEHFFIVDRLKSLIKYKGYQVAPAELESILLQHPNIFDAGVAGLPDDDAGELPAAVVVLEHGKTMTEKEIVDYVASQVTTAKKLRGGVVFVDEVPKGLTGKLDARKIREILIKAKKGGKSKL
FLuc act counter = firefly luciferase counter-screen for stimulation assays; 200,000 tested, under 10 active; ATPlite luciferase biochemical, luminescence, 10 min; 0 = ATP-free wells, 1 = DMSO control; P08659; AID 1027; activation factor at 10 µM;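 active means luciferase activation factor, scaled between plate controls, of at least 2 with compound at 10 µM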
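Material: Luciferase/luciferin reagent mix | Doses: Test compounds dosed from 2 mM stocks in 100% DMSO | Timing: 10 min incubation after luciferase reagent addition, room temperature | Measured by: Luminescence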
APP 5'UTR act = activates APP 5'UTR luciferase reporter. SH-SY5Y APP 5'UTR luciferase reporter, luminescence; zero percent = DMSO vehicle wells. activation, % at 2 µM. hit rate 1% among 190,000;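 active means activation above a set limit, based on mean plus 3 SD of controls, cut at about 140% in these data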
PPC-1+TRAIL kill = kills PPC-1 cancer cells in the presence of TRAIL | PPC-1 cells + TRAIL, ATPLite viability luminescence | hit rate 0.41% among 220,000 | AID 1443 | cell killing (% activity), % at 4 µM or 5 µM;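 active means cell killing above 50% in the first pass at 4 µM, then a duplicate retest at 5 µM averaging 50% or more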;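 further: plate controls were cells with TRAIL plus DMSO for no effect and medium-only wells lacking cells for full effect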
C8 TRAIL sens = sensitizes caspase-8 expressing cells to TRAIL | hit rate 1% among 360,000 | NB7+C8 cells + TRAIL, ATPlite viability luminescence | inhibition (viability loss, TRAIL sensitization), % at 10 µM | AID 624354;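 active means compounds causing at least 50% loss of cell viability in the single-dose screen, relative to plate controls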
NF-kB expr up = raises NF-kB expression in human neuronal cells | NF-kB reporter expression; hits give high values | fold change at 12.5 µM | hit rate 1.6% among 190,000 | AID 1239; in the data active means fold change above about 3.3
Starred values were filed as active, the others as inactive. In the library only some 2.2% were active in any assay of this set; here they are far more common.

For O=c1[nH]c(=S)[nH]c2c1C(c1ccc(Cl)c(Cl)c1)OC(CCc1ccccc1)C2 (stereo unspecified) the results were C8 TRAIL sens 59.3*.
Cn1c(NCc2ccccc2)nc2cc(-c3ccccc3)sc2c1=O was read as C8 TRAIL sens 3.3.
CC(=O)c1ccccc1OCC(O)CN1CCN(CCN2C(=O)c3cccc4cccc(c34)C2=O)CC1 (stereo unspecified) was read as FLuc inhib CS -2.7, FLuc act counter 1, APP 5'UTR act -5.8, PPC-1+TRAIL kill 26.9 and C8 TRAIL sens 60.1*.
C=C1CC2(OC1=O)c1ccccc1CCc1ccccc12 was read as C8 TRAIL sens 90.6*.
Cc1cc(C)c2c(N)c(C(=O)NN3CC(=O)N(c4cccc(Cl)c4)CC3=O)sc2n1 was read as PPC-1+TRAIL kill -20.9 and C8 TRAIL sens -15.6.
O=C(Nc1ncccn1)c1cc(-c2ccc(F)cc2)nc2ccccc12 was read as FLuc inhib CS 11.0, FLuc act counter 0.9, APP 5'UTR act -2.4, PPC-1+TRAIL kill 8.2, C8 TRAIL sens 6.1 and NF-kB expr up 0.69.
Screening O=C(Nc1nc2ccc(S(=O)(=O)N3CCCC3)cc2s1)c1ccccn1 returned FLuc inhib CS 0.0, FLuc act counter 1, APP 5'UTR act -5.9, PPC-1+TRAIL kill 6.8, C8 TRAIL sens 16.6 and NF-kB expr up 1.08.
For O=c1[nH]c(N/N=C/c2ccc(O)cc2)nc2ccccc12 the results were FLuc inhib CS 56.5*, FLuc act counter 0.4, APP 5'UTR act 134.4, PPC-1+TRAIL kill 7.7, C8 TRAIL sens 17.2 and NF-kB expr up 2.91.
O=C(N/N=C/c1ccc(Br)s1)c1ccco1 was read as PPC-1+TRAIL kill 4.7 and C8 TRAIL sens 24.2.
For COc1ccc(C(=O)N/N=C(\C)c2cccc(NC(=O)c3ccc(F)cc3)c2)c(OC)c1 the results were C8 TRAIL sens 38.7.
Screening COc1ccc(-c2nc(-c3ccncc3)no2)cc1 returned C8 TRAIL sens -0.6.
`N#CC1=C(N)N2C(=C(C#N)C1c1ccc(Br)cc1)Nc1ccccc12` (stereo unspecified) gave FLuc inhib CS -6.0, FLuc act counter 1.1, APP 5'UTR act -9.9, PPC-1+TRAIL kill 3.5 and NF-kB expr up 0.56.
Screening CCCc1nnc(NC(=O)CCC(=O)N2CCN(c3ccccc3)CC2)s1 returned C8 TRAIL sens -4.7.
Screening Cc1cccc(/C(N)=N/OC(=O)c2cccc3ccccc23)c1 returned C8 TRAIL sens 92.4*.
`Cc1ccc2c(c1)COc1c3ccc(C(=O)N4CCCCC4)cc3nn1-2` gave PPC-1+TRAIL kill 21.6 and C8 TRAIL sens 34.0.
Cc1ccc(-n2nc3c(c2NC(=O)C(C)(C)C)CS(=O)(=O)C3)cc1 was read as C8 TRAIL sens -10.3.
Screening Cc1ccccc1NC(=O)/C=C/c1ccc([N+](=O)[O-])s1 returned FLuc inhib CS -5.1, FLuc act counter 1.1, APP 5'UTR act -90.1, PPC-1+TRAIL kill 18.8, C8 TRAIL sens -29.8 and NF-kB expr up 9.78*.
`Cc1cc(N/N=C/c2ccc(Cl)cc2)nc(NCc2ccccc2)n1` gave FLuc inhib CS 35.8, FLuc act counter 0.6, APP 5'UTR act 14.4, PPC-1+TRAIL kill 16.0, C8 TRAIL sens 28.4 and NF-kB expr up 0.85.
N/C(=N\OC(=O)c1ccc(Cl)cc1)c1ccn[nH]1 was read as C8 TRAIL sens 83.2*.
`CC(C)=CC(=O)NCc1c(Cl)cccc1-n1cccc1` gave FLuc inhib CS -8.4, FLuc act counter 1.1, APP 5'UTR act -3.8, PPC-1+TRAIL kill -3.0, C8 TRAIL sens 17.6 and NF-kB expr up 1.33.
For O=C1/C(=C\c2cccc(O)c2O)SC(=S)N1Cc1ccccc1 the results were C8 TRAIL sens 52.2*.
OCCOCCNc1ncnc2c1cnn2-c1ccc(Cl)cc1 was read as FLuc inhib CS 27.6, FLuc act counter 0.7, APP 5'UTR act 139.9*, C8 TRAIL sens 19.0 and NF-kB expr up 4.61*.
COCCNc1nc(NCc2cccc(OC)c2)c2sc(-c3ccccc3)cc2n1 was read as C8 TRAIL sens 14.0.
O=C1C(=C2CCc3ccccc32)Cc2ccccc21 was read as C8 TRAIL sens 51.0*.
Cc1ccc(NC(=O)c2noc3c2CCCCC3)cc1 was read as FLuc inhib CS 31.6, FLuc act counter 0.7, APP 5'UTR act 140.0*, PPC-1+TRAIL kill 21.9, C8 TRAIL sens 18.0 and NF-kB expr up 8.1*.
`COc1cccc(C(=O)OCC(=O)NCC2CCCO2)c1` (stereo unspecified) gave C8 TRAIL sens -7.6.
Screening O=C(NC(=S)Nc1nc2ccc(F)cc2s1)c1ccco1 returned FLuc inhib CS 86.4*, FLuc act counter 0.1, APP 5'UTR act 106.7, PPC-1+TRAIL kill 39.9, C8 TRAIL sens 86.3* and NF-kB expr up 0.84.
CCC(C)n1c(SCC(=O)Nc2cc(C)on2)nc2ccccc2c1=O (stereo unspecified) was read as FLuc inhib CS 1.2, FLuc act counter 1, APP 5'UTR act -14.3, PPC-1+TRAIL kill 1.3, C8 TRAIL sens 21.9 and NF-kB expr up 2.38.
For COCc1ccc(CN2CCCC(C(=O)Nc3ccc(-c4cscn4)cc3)C2)o1 (stereo unspecified) the results were C8 TRAIL sens -19.4.
Screening O=C(Nc1ccc2c(c1)OCO2)c1cc(Cl)ccn1 returned C8 TRAIL sens 28.5.
Screening O=C(/C=C/c1cccs1)Nc1ccc(Br)cn1 returned FLuc inhib CS 13.9, FLuc act counter 0.9, APP 5'UTR act -92.3, PPC-1+TRAIL kill 20.5, C8 TRAIL sens 1.6 and NF-kB expr up 5.64*.
Cc1c(/C=C/C(=O)c2ccccc2O)cnn1C was read as FLuc inhib CS 31.8, FLuc act counter 0.7, APP 5'UTR act 90.9, PPC-1+TRAIL kill 2.2, C8 TRAIL sens -16.0 and NF-kB expr up 3.92*.
Screening COc1ccc(Cc2nnc(N/N=C/c3ccc(Br)cc3)[nH]c2=O)cc1OC returned PPC-1+TRAIL kill -6.8 and C8 TRAIL sens -4.1.
For C#CCOCCOCCOCCNc1nc(N2CCN(C(=O)CCCCCCCCCCNC(=O)Cn3cc(CCCCCN)nn3)CC2)nc(N2CCN(C(=O)CCCCCCCCCCNC(=O)[C@H]([C@@H](C)CC)n3cc(CCCCCN)nn3)CC2)n1 the results were C8 TRAIL sens 75.3*.
c1ccc(-c2nc3ccccc3o2)nc1 was read as FLuc inhib CS 31.3, FLuc act counter 0.7, APP 5'UTR act 48.0, PPC-1+TRAIL kill 2.7, C8 TRAIL sens 5.1 and NF-kB expr up 1.35.
For C=C1C(=O)C23CCC4C(C)(C(=O)OC)CCCC4(C)C2CCC1(O)C3 (stereo unspecified) the results were C8 TRAIL sens 89.3*.
